Test results published in ChEMBL document CHEMBL1158546, “Discovery of novel and potent leukotriene B4 receptor antagonists. Part 1” (J Med Chem, 2010).
Activity calls are given as the source filed them. No cut-off for these calls is given here.

How the values were obtained:
[1] = Half life in Sprague-Dawley rat at 5 mg/kg, iv; format: ADME, organism-based; design: dose 5 mg/kg, route intravenous; settings: in vivo
Method in brief: (§1)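 Rat single-dose PK, n = 3, with oral dosing at 10 mg/kg and intravenous dosing at 2.5 or 5 mg/kg.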

Rattus norvegicus [2] = assay: Toxicity in rat assessed as alkaline phosphatase level at 40 mg/kg, po qd treated for 14 days; format: organism-based; design: dose 40 mg/kg, route oral; settings: in vivo, 336 h
Method in brief: (§2)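 Male Han-Wistar rats (200-230 g), n = 4 per group, were given 40 or 400 (mg/kg)/day orally for 14 days in 2% Klucel LF/0.1% Tween-80 versus vehicle. Body weight was recorded at pretreatment and on days 1, 8 and 14, and food intake weekly. Clinical chemistry was sampled on day 5 and at necropsy. Organs were formalin-fixed and H&E stained. Data are given as mean ± SD and analysed by Bartlett's test.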

Rattus norvegicus [3] = assay: Toxicity in rat assessed as effect on body weight at 400 mg/kg, po qd treated for 14 days; format: organism-based; design: dose 400 mg/kg, route oral; settings: in vivo, 336 h; method in brief: as §2
Cytochrome P450 2C9 = Cytochrome P450 2C9 (Homo sapiens, UniProt P11712); assay: Inhibition of CYP2C9 fluorescence method; format: ADME
Cytochrome P450 2C9, sequence (P11712 whole entry): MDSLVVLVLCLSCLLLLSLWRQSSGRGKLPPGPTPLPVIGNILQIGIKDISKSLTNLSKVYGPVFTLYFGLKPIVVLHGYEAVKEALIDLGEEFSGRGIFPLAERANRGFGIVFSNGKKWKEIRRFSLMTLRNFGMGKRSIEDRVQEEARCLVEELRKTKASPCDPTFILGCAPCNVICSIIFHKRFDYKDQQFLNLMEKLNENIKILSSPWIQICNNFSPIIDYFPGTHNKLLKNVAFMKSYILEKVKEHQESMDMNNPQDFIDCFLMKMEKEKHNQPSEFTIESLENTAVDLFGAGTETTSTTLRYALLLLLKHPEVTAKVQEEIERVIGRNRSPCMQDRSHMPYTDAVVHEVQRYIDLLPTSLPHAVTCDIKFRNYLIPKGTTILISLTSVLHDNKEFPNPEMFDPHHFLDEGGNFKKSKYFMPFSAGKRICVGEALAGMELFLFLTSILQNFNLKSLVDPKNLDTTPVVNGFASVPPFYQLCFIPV

[4] = Volume of distribution at steady state in Sprague-Dawley rat at 5 mg/kg, iv; format: ADME, organism-based; design: dose 5 mg/kg, route intravenous; settings: in vivo, read-out: Vdss; method in brief: as §1
Rattus norvegicus [5] = assay: Toxicity in rat assessed as alkaline phosphatase level at 400 mg/kg, po qd treated for 14 days; format: organism-based; design: dose 400 mg/kg, route oral; settings: in vivo, 336 h; method in brief: as §2
[6] = Clearance in Sprague-Dawley rat at 5 mg/kg, iv; format: ADME, organism-based; design: dose 5 mg/kg, route intravenous; settings: in vivo; method in brief: as §1
[7] = Tmax in Sprague-Dawley rat at 10 mg/kg, po; format: ADME, organism-based; design: dose 10 mg/kg, route oral; settings: in vivo; method in brief: as §1
Cavia porcellus = assay: Antiinflammatory activity against LTB4-evoked eosinophilic pulmonary inflammation in Hartley guinea pig at 10 mg/kg, po after 1 hr treated before LTB4 challenge; format: functional, organism-based; design: dose 10 mg/kg
Method in brief: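 Male Hartley guinea pigs (250-350 g) were dosed orally with 10 mg/kg in 2% Klucel LF/0.1% Tween-80. One hour later they were exposed to 10 μg/mL LTB4 aerosol for 20 min. BAL (3 × 5 mL HBSS) was done 2 h after challenge under pentobarbital. Cells were counted, and differentials of at least 300 cells were taken on Wright-stained cytospins. Analysis by two-way ANOVA/Bonferroni; 4-20 animals per group.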

[8] = biological target: T1, Leukotriene B4 receptor 1 (Homo sapiens, UniProt Q15722); assay: Antagonist activity at FLAG-tagged human BLT1 receptor expressed in HEK293 cells assessed as inhibition of LTB4-stimulated calcium mobilization preincubated for 10 mins before LTB4 challenge; format: functional, cell-based
T1 sequence (Q15722 whole entry): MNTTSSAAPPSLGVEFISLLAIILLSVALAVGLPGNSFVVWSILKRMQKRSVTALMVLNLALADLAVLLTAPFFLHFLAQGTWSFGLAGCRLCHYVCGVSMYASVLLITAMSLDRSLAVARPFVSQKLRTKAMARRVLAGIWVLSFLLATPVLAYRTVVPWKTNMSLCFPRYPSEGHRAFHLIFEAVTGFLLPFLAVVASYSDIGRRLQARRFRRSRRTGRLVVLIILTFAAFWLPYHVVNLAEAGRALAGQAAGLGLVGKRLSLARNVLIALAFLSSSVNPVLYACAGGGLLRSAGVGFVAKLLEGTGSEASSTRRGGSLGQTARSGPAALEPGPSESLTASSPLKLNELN

Rattus norvegicus [9] = assay: Toxicity in rat assessed as aspartate aminotransferase level at 400 mg/kg, po qd treated for 14 days; format: organism-based; design: dose 400 mg/kg, route oral; settings: in vivo, 336 h; method in brief: as §2
[10] = Oral bioavailability in Sprague-Dawley rat at 10 mg/kg, po; format: ADME, organism-based; settings: in vivo; method in brief: as §1
Rattus norvegicus [11] = assay: Toxicity in rat assessed as effect on food consumption at 400 mg/kg, po qd treated for 14 days; format: organism-based; design: dose 400 mg/kg, route oral; settings: in vivo, 336 h; method in brief: as §2
Cytochrome P450 3A4 = Cytochrome P450 3A4 (Homo sapiens, UniProt P08684); assay: Inhibition of CYP3A4 fluorescence method; format: ADME
Cytochrome P450 3A4, sequence (P08684 whole entry): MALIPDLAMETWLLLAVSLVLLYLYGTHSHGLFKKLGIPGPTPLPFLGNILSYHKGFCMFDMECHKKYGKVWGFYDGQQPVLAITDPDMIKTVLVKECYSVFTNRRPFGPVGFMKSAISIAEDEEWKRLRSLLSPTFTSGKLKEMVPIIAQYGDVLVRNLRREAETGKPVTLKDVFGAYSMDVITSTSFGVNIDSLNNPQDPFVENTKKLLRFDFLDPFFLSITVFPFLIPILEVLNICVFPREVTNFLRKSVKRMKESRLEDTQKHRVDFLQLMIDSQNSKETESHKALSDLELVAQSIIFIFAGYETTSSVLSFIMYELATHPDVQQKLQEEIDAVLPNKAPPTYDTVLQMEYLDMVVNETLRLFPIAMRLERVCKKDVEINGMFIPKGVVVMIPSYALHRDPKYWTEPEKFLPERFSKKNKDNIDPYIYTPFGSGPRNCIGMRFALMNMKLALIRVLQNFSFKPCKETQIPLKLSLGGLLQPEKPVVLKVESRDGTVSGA
Method in brief: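 High-throughput CYP panel covering 1A2, 2D6, 2C9, 2C19 and 3A4, using fluorogenic substrates. IC50 was determined in μM.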

Rattus norvegicus [12] = assay: Hepatotoxicity in rat assessed as increase in ALT level at 40 mg/kg, po qd after 15 days; format: toxicity, organism-based; design: dose 40 mg/kg, route oral; settings: in vivo, 360 h; method in brief: as §2
Rattus norvegicus [13] = assay: Hepatotoxicity in rat assessed as increase in ALT level at 40 mg/kg, po qd after 5 days; format: toxicity, organism-based; design: dose 40 mg/kg, route oral; settings: in vivo, 120 h; method in brief: as §2
Rattus norvegicus [14] = assay: Hepatotoxicity in po dosed rat assessed as increase in total bilirubin level treated for 14 days measured; format: toxicity, organism-based; settings: in vivo, 336 h
[15] = biological target: T1, Leukotriene B4 receptor 1; assay: Antagonist activity at BLT1 receptor expressed in human HL60 cells assessed as inhibition of LTB4-stimulated calcium flux after 30 mins; format: functional, cell-based, HL-60; settings: read-out: IC50
Method in brief: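 HL-60 cells grown in RPMI-1640 with 20% FBS were plated at 2.0 × 10^5 cells/ml with 1 μM retinoic acid. They were dye-loaded in HBSS/20 mM HEPES/5 mM probenecid (0.05% BSA in the replacement buffer) for 1 h at 37 C. Compound (5 × 10^-11 to 3 × 10^-6 M final) was added for 30 min at room temperature, then 0.5 μM LTB4. Fluorescence was read every 1.5 s for 100 s and peak increase scored as % inhibition versus DMSO control.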

Cytochrome P450 1A2 = biological target: T2, Cytochrome P450 1A2 (Homo sapiens, UniProt P05177); assay: Inhibition of CYP1A2 by fluorescence method; format: ADME
T2 sequence (P05177 whole entry): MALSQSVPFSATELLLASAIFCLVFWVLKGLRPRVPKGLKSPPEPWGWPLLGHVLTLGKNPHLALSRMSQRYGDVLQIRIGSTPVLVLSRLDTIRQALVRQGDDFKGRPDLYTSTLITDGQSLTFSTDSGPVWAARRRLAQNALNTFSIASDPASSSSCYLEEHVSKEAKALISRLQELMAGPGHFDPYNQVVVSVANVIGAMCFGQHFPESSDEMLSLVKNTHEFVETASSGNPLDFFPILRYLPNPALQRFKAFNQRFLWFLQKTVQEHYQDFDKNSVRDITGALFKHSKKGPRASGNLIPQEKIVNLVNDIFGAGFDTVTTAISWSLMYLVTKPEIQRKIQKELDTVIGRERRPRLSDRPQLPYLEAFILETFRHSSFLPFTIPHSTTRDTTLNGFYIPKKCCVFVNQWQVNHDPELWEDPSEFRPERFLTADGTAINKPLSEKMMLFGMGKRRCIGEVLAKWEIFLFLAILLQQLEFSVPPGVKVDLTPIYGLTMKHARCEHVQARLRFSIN
Method in brief: (§3)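 Cytochrome P450 high-throughput panel (1A2, 2D6, 2C9, 2C19, 3A4) using fluorogenic substrates; IC50 reported.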

Neutrophil = assay: Inhibition of LTB4-stimulated human neutrophils migration after 30 mins by using CyQuant GR fluorescent dye; format: functional, cell-based; settings: Homo sapiens, Neutrophil, 0.5 h; read-out: IC50
Method in brief: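 Human blood neutrophils (95-97% pure, isolated over Lympholyte-poly) at 5 × 10^6 cells/mL were preincubated with compound (3 × 10^-12 to 1 × 10^-6 M final) for 30 min at 37 C. Migration toward 100 ng/mL LTB4 across a polycarbonate membrane ran 90 min at 37 C. Migrated cells were lysed with CyQuant GR and read at 480/520 nm. IC50 was taken from a sigmoidal fit of % inhibition.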

Rattus norvegicus [16] = assay: Hepatotoxicity in rat assessed as increase in ALT level at 400 mg/kg, po qd treated after 5 days; format: toxicity, organism-based; design: dose 400 mg/kg, route oral; settings: in vivo, 120 h; method in brief: as §2
[17] = Half life in Sprague-Dawley rat at 10 mg/kg, po; format: ADME, organism-based; design: dose 10 mg/kg, route oral; settings: in vivo; method in brief: as §1
Rattus norvegicus [18] = assay: Hepatotoxicity in rat assessed as increase in ALT level at 400 mg/kg, po qd treated after 15 days; format: toxicity, organism-based; design: dose 400 mg/kg, route oral; settings: in vivo, 360 h; method in brief: as §2
Cytochrome P450 2C19 = Cytochrome P450 2C19 (Homo sapiens, UniProt P33261); assay: Inhibition of CYP2C19 fluorescence method; format: ADME; method in brief: as §3
Cytochrome P450 2C19, sequence (P33261 whole entry): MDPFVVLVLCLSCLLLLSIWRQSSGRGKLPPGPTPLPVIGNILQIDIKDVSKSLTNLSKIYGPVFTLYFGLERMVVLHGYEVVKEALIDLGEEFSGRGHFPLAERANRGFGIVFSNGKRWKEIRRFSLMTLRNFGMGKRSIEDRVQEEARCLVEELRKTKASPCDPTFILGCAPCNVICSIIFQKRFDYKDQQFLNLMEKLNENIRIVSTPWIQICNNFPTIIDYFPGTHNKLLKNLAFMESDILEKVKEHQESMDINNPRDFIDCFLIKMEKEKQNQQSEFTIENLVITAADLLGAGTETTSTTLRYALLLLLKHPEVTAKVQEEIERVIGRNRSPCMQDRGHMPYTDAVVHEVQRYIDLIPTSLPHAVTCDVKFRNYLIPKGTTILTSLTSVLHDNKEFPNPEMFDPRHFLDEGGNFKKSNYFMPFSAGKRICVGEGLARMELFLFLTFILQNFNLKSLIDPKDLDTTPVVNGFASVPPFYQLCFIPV

## O=C(O)CCCOc1cccc(CCCCCCOc2cc(-c3cccc(F)c3)cc(-c3ccc4c(c3)OCO4)c2)c1CCC(=O)O
[1]
  half-life: 2.4 h
Rattus norvegicus [2]
  Activity: Non-toxic
Rattus norvegicus [3]
  Activity: Non-toxic
Cytochrome P450 2C9
  IC50: > 25000 nM
[4]
  Vd: 0.98 L/kg
Rattus norvegicus [5]
  Activity: Non-toxic
[6]
  clearance: 11.6 mL/min/kg
[7]
  Tmax: 5 h
Cavia porcellus
  Activity: Active
[8]
  IC50: 129 nM
Rattus norvegicus [9]
  Activity: Non-toxic
[10]
  bioavailability: 88%
Rattus norvegicus [11]
  Activity: Non-toxic
Cytochrome P450 3A4
  IC50: > 7500 nM
Rattus norvegicus [12]
  Activity: 35 IU/L
Rattus norvegicus [13]
  Activity: 40 IU/L
Rattus norvegicus [14]
  Activity: Toxic
[15]
  IC50: 1.19 nM
Cytochrome P450 1A2
  IC50: > 7500 nM
Neutrophil
  IC50: 3.68 nM
Rattus norvegicus [16]
  Activity: 69 IU/L
[17]
  half-life: 3.1 h
Rattus norvegicus [18]
  Activity: 121 IU/L
Cytochrome P450 2C19
  IC50: > 7500 nM

## O=C(O)CCCOc1cccc(CCCCCCOc2cc(-c3ccsc3)cc(-c3ccc4c(c3)OCO4)c2)c1CCC(=O)O
[1]
  half-life: 2.1 h
Rattus norvegicus [2]
  Activity: Non-toxic
Rattus norvegicus [3]
  Activity: Non-toxic
Cytochrome P450 2C9
  IC50: 3900 nM
[4]
  Vd: 0.22 L/kg
Rattus norvegicus [5]
  Activity: Non-toxic
[6]
  clearance: 5.47 mL/min/kg
[7]
  Tmax: 3 h
Cavia porcellus
  Activity: Active
[8]
  IC50: 114 nM
Rattus norvegicus [9]
  Activity: Non-toxic
[10]
  bioavailability: 70%
Rattus norvegicus [11]
  Activity: Non-toxic
Cytochrome P450 3A4
  IC50: > 7500 nM
Rattus norvegicus [12]
  Activity: 38 IU/L
Rattus norvegicus [13]
  Activity: 40 IU/L
Rattus norvegicus [14]
  Activity: Toxic
[15]
  IC50: 0.44 nM
Cytochrome P450 1A2
  IC50: > 7500 nM
Neutrophil
  IC50: 0.1 nM
Rattus norvegicus [16]
  Activity: 58 IU/L
[17]
  half-life: 2.7 h
Rattus norvegicus [18]
  Activity: 125 IU/L
Cytochrome P450 2C19
  IC50: > 7500 nM
